# MDM2 E3 inh: inhibitors of human Mdm2 E3 ubiquitin ligase | Q00987 | cell-based MDM2 ubiquitination luciferase reporter, 2 h; 0 = plate control, 100 = twice control, blank-subtracted | signal enhancement, % at 5 µM | hit rate 0.11% among 210,000 | AID 1230;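 active means signal enhancement of 30% or more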;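 further: luminescence tracks abundance of the self-degrading MDM2-luciferase fusion protein; higher signal means inhibition of MDM2 E3 ligase activity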
#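 Material: stable MDM2–luciferase fusion reporter cells / Quantity: 2000 cells/well / Dosing: single 5 µM compound dose, 0.2% final DMSO / Buffer or medium: DMEM / Schedule: 4 h cell settling then 2 h compound exposure, 37 °C / Detection: luminescence with SteadyLite reagent, 15 min at room temperature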
# ABCB1 block: blocks JC-1 efflux by human ABCB1 transporter; hit rate 0.067% among 190,000; P08183; AID 1326; CCRF-Adr cells, flow cytometry; inhibition, % at 6.6 µM; in the data active means inhibition above about 40%;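 further: 0% = vehicle and 100% = reference inhibitor; higher value means more JC-1 retained so stronger ABCB1 efflux block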
# Target sequence (P08183 whole entry, looked up): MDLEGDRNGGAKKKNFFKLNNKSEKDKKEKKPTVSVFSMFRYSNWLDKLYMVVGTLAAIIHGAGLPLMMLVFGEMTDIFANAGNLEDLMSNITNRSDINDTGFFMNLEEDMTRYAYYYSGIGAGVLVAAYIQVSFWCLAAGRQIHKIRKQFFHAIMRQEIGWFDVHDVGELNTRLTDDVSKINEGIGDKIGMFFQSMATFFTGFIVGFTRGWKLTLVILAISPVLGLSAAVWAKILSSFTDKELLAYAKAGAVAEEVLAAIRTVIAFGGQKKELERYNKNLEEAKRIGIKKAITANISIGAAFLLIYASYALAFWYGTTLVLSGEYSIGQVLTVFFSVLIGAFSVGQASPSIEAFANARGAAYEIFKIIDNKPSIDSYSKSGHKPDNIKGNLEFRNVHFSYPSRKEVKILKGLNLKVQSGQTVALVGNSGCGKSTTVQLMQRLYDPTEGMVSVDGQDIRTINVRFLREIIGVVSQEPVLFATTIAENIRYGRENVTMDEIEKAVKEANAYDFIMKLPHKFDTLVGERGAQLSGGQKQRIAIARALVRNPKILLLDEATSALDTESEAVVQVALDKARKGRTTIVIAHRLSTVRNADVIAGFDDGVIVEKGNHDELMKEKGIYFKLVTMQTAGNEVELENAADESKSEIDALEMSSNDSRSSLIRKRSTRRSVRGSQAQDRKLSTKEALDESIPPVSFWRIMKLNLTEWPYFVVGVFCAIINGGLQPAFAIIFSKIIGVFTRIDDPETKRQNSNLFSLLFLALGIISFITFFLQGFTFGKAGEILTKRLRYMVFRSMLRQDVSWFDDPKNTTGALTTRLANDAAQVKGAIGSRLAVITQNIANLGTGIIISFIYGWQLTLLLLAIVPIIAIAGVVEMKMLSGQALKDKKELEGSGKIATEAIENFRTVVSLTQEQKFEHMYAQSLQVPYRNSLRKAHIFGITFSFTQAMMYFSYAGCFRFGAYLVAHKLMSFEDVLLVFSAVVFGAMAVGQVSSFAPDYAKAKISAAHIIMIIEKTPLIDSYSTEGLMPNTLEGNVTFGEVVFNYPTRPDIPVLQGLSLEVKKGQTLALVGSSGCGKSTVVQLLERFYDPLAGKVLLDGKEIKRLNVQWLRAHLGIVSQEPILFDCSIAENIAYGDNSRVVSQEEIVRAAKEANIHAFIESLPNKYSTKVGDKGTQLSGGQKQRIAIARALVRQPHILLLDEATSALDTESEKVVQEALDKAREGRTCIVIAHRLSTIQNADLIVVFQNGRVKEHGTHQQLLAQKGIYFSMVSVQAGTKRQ
# ABCG2 inh: human ABCG2 inhibition, ABCB1 as counter-screen. Q9UNQ0. IgMXP3 cells, JC-1 efflux, flow cytometry. inhibition, % at 6.6 µM. hit rate 0.1% among 190,000. AID 1325;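 active means inhibition above 80%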;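 further: 0% = DMSO and 100% = nicardipine control wells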
#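 material = IgMXP3 (ABCG2) plus far-red-tagged CCRF-Adr (ABCB1) cells | amount = 3 million cells/mL, equal mix of both lines | also added = JC-1 transporter substrate | dosing = one concentration, 6.6 µM final | schedule = 10 min at 25 °C | measured by = flow cytometric JC-1 green MFI at 530 nm | read-out basis = percent efflux inhibition, scaled nicardipine 100% to DMSO 0%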
# Rad51 HR inh: Rad51 (human) homologous recombination inhibition. hit rate 0.085% among 200,000. hRad51 DNA strand exchange, fluorescence dequenching. inhibition, % at 10 µM;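 active means inhibition above 40% at the single screening dose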;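 further: 0% = DMSO control wells and 100% = blanks with heterologous ssDNA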
#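 System: hRad51 filaments on single-stranded DNA; reagent: Fluorescein- and BHQ1-tagged 47-mer duplex; compound dosing: one concentration, 10 µM final; timing: filaments 15 min 37 °C, then compound 30 min; measured by: fluorescein emission 520 nm, excitation 485 nm; benchmarks: per-plate controls and blanks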
# Arbovirus anti: antivirals against arbovirus infection; hit rate 0.37% among 200,000; AID 1251; inhibition, % at 10 µM; arbovirus infection cell-based antiviral screen; in the data active means inhibition above about 30%
# Active calls of the source: *; i = inactive; x = no result shown. The list is not random: actives were taken first. Their share in the collection is about 0.62%.
SMILES,MDM2 E3 inh,ABCB1 block,ABCG2 inh,Rad51 HR inh,Arbovirus anti
COc1ccc(-c2nc(N)ncc2-c2csc(C)n2)c(O)c1OC,-3,0,7,-2,1
CN(C)c1ccc(P(=O)(OCc2ccccc2)C(O)c2ccccc2)cc1 (configuration not stated),-13,x,x,-10,x
CCCCCN(C(=O)CN1CCC(Cc2ccccc2)CC1)c1c(N)n(CCCC)c(=O)[nH]c1=O,-7,1,3,-8,-3
OC(COc1ccc2c(c1)CCC2)Cn1cnc2ccccc21 (configuration not stated),-12,1,11,128*,12
CCC1=NN2C(=N)/C(=C\c3cccn3-c3ccc(C)cc3C)C(=O)N=C2S1,-7,0,1,-5,39*
O=[N+]([O-])c1ccc(C2Oc3ccccc3C3CC(c4ccccc4)=NN32)s1 (configuration not stated),-6,0,2,-5,-33
COc1cccc(CN=C2Nc3ccccc3CS2)c1,-10,1,3,16,30*
CCN(CC)c1ccc(/C=C(\C#N)C(N)=O)cc1,2,0,0,-4,-10
O=C(c1ccco1)N1CCN(c2nc(-c3ccc(F)cc3)cs2)CC1,-13,0,2,0,31*
COc1ccc(NS(=O)(=O)c2cc(NC(=O)/C=C/c3cccs3)ccc2N2CCOCC2)cc1,0,-1,-4,-2,64*
Cc1nn(C)c(Cl)c1C(=O)NCC(=O)NCc1ccccc1,-7,0,2,42*,-1
Cc1nn(-c2ccccc2)c2nc(C(F)(F)F)[nH]c(=O)c12,-7,0,2,0,37*
COc1ccc(-c2cc(-c3ccc(Br)cc3)nc3ncnn23)cc1OC,-10,0,0,-3,72*
CCN(CC)c1ccc2cc(-c3nnc(-c4ccccc4)o3)c(=O)oc2c1,-2,34,0,i,-19
CCOC(=O)c1cnc2c(-c3ccc(F)cc3)cnn2c1C(F)(F)F,-19,0,10,1,62*
COc1ccc(Cc2nnc(NC(=O)c3cccc(C)c3)s2)cc1,6,0,1,4,-2
CCC1=NN2C(=N)/C(=C\c3cccn3-c3ccc(Br)cc3)C(=O)N=C2S1,3,-1,-7,0,14
COc1ccccc1NC(=O)Nc1ccc(F)c(F)c1,-19,0,20,41*,4
Oc1ccc(N=Nc2n[nH]c(-c3ccc(Cl)cc3)n2)cc1,1,1,39,-1,-15
O=C(O)CNc1ccc(S(=O)(=O)C(F)(F)F)cc1[N+](=O)[O-],-17,x,x,-24,x
O=S1(=O)C=C(Sc2nc3ccccc3s2)c2ccccc21,52*,0,0,7,-29
CCN(C(=O)COC(=O)CNC(=O)c1ccc(C)s1)c1ccccc1,-7,0,14,-27,7
CC(c1ccc(F)cc1)n1c(Cn2ncc3ccccc3c2=O)n[nH]c1=S (configuration not stated),-3,0,0,17,23
O=C(Nc1cccc([N+](=O)[O-])c1)c1ccncc1,-11,1,15,8,-4
Cc1ccc(C(=O)O)cc1NC(=S)NC(=O)c1ccc(-c2ccc(Cl)cc2)o1,-7,x,x,15,x
SMILES,MDM2 E3 inh,ABCB1 block,ABCG2 inh,Rad51 HR inh,Arbovirus anti
Clc1ccccc1/C=N/NC1=Nc2cccc3cccc1c23,346*,-1,-9,-21,-33
CN(C)C(CNC(=S)Nc1ccc(F)cc1)c1cccnc1 (configuration not stated),-21,0,0,x,6
COc1ccc(CCNC(=O)CC2SC(N)=NC2=O)cc1OC (configuration not stated),-7,0,-2,6,16
COc1cc(C)ccc1OCCOCCOc1cc(C)c(C)cc1Br,x,1,12,x,21
O=C(O)c1ccc(-c2nc(-c3ccc(Cl)cc3)cs2)cc1,-15,1,7,3,41*
O=C(COc1ccc(Cl)cc1)Nc1ncc([N+](=O)[O-])s1,-41,1,9,-6,30*
CN(Cc1ccccc1NC(=O)c1ccc(S(=O)(=O)N(C)C)cc1)C1CCCCC1,-33,1,9,22,47*
CCOCCCNC(=O)c1ccc(-n2c(=S)[nH]c3ccccc3c2=O)cc1,-7,0,0,8,-6
Cc1ccc(O)c(-c2cc(C(F)(F)C(F)F)[nH]n2)c1,-11,0,1,-4,34*
O=c1oc(-c2cccs2)nc2sc3c(c12)CCCCC3,x,x,x,5,25
COC(=O)c1ccccc1NC(=O)c1ccc(COc2ccc(C)c(C)c2)o1,-8,1,2,2,48*
CC(=O)Nc1ccc(NC(=O)CSc2ccc([N+](=O)[O-])cn2)cc1,x,x,x,6,x
CCOC(=O)C(=CNc1ccc(OC)cc1[N+](=O)[O-])C(=O)OCC,-5,x,x,25,x
Cc1cccc(-n2c3nc(=O)[nH]c(=O)c-3cc3cc([N+](=O)[O-])ccc32)c1,-8,1,7,20,38*
O=C(Nc1nc(-c2ccc(Cl)cc2Cl)cs1)c1ccc(OCC2CCCO2)cc1 (configuration not stated),-15,0,-6,5,68*
CCCCCOCC1CC(C/C(C)=N/Nc2nc(-c3ccccc3)cs2)C(=O)O1 (configuration not stated),2,2,5,62*,7
Cc1ccc(C2C=C(c3ccc4c(c3)OCO4)Nc3ncnn32)cc1 (configuration not stated),-19,0,5,x,85*
O=C(CSc1nc(C2CC2)nc2c1cnn2-c1ccccc1)Nc1c[nH]c(=O)[nH]c1=O,-10,1,7,-13,10
O=C1CCCC(=NCc2ccco2)C1,-11,1,2,-1,5
CCOCCCNC(=S)NCCNc1nc2c(C)cccc2cc1C#N,-2,1,5,-9,31*
CCOc1ccc(Nc2ccc(N3C(=O)CCC3=O)cc2[N+](=O)[O-])cc1,1,1,6,12,-1
CN1CCC(N(C)C(=O)/C(C#N)=C/c2ccc(OC(F)F)cc2)CC1,x,x,x,45*,x
Cc1ccc(O)c(-c2cc(-c3ccccc3C)[nH]n2)c1,-21,1,47,x,-31
O=c1oc(/C=C/c2ccccc2)nc2sc3c(c12)CCC3,-30,-1,0,-4,66*
Cc1nc2c(C(=O)NCCC(C)C)c[nH]n2c(=O)c1Cl,4,0,1,x,36*
COc1ccc(N2C(=O)C3NN=C(C(=O)OCc4ccccc4)C3C2=O)cc1 (configuration not stated),-2,0,0,11,0
CC(C)=C1SC(N2CCN(c3ccc(C)cc3)CC2)=NC1=O,5,0,0,0,-2
CCC1=NN2C(=N)/C(=C\c3cccn3-c3c(C)cccc3C)C(=O)N=C2S1,-7,0,1,9,31*

# Assay outcomes: PubChem BioAssay, several laboratories
